PPC-1+TRAIL kill – PPC-1 cancer cell killing with TRAIL present. PPC-1 cells + TRAIL, ATPLite viability luminescence. cell killing (% activity), % at 4 µM or 5 µM. 0.41% of 220,000 active. AID 1443;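 active means cell killing above 50% in the first pass at 4 µM, then a duplicate retest at 5 µM averaging 50% or more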;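 further: plate controls were cells with TRAIL plus DMSO for no effect and medium-only wells lacking cells for full effect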
STAT3 inh-1 – STAT3 signaling inhibition | U3A cells, IL-6 STAT3-luciferase reporter, luminescence; host cell line lacks STAT1 | inhibition, % at 5.5 µM | 0.89% of 190,000 active | AID 862;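 active means inhibition above the mean inhibition across all screened compounds plus 3 SD, cut at about 44% in these data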;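 further: 0% = DMSO only wells and 100% = 100 µM nifuroxazide control wells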
C8 TRAIL sens – caspase-8 TRAIL sensitization | NB7+C8 cells + TRAIL, ATPlite viability luminescence | inhibition (viability loss, TRAIL sensitization), % at 10 µM | 1% of 360,000 active | AID 624354;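 active means compounds causing at least 50% loss of cell viability in the single-dose screen, relative to plate controls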
STAT3 act – activators of IL-6 induced STAT3 signaling | U3A cells, IL-6 STAT3-luciferase reporter, luminescence; 100% = signal with IL-6 EC80 alone | AID 871 | activation (% of control), % at 5.6 µM | 0.91% of 190,000 active;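 active means activation above the screen-wide mean of compound activation plus 3 SD, cut at about 130% in these data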;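 further: 0% = background luminescence of wells with medium and substrate only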
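Material: STAT3-luciferase reporter U3A cells; Probe or stimulus: IL-6 (33 ng/mL); Incubation: compound pre-incubation 1 h before IL-6, then 6 h stimulation at 37 °C; Technique: luminescence from STAT3-driven luciferase reporter; Evaluation: % activation versus median of IL-6-stimulated wells; Controls: IL-6-only high control.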
STAT1 inh – STAT1 signaling inhibition; NIH 3T3 STAT1-luciferase reporter, IFN-gamma, luminescence; inhibition, % at 5.5 µM; 0.35% of 200,000 active; AID 920;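 active means inhibition above a set limit, the mean inhibition across all tested compounds plus 3 SD, cut at about 34% in these data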;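 further: 0% = IFN-gamma with DMSO and 100% = IFN-gamma with 300 µM nifuroxazide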
STAT3 inh-2 – STAT3 inhibition, confirmation assay | shares compounds with STAT3 inh-1 | U3A cells, IL-6 STAT3 luciferase reporter, luminescence; cell line lacks STAT1 | inhibition, % at 5.7 µM | 45% of 1,200 active | AID 1265;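 active means inhibition above the hit cutoff computed for the primary STAT3 screen, cut at about 44% in these data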;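 further: 0% = IL-6 plus DMSO and 100% = IL-6 plus nifuroxazide control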
NFkB inh STAT3ct – inhibits NF-kappaB, counter-screen to STAT3 inhibitors. inhibition, % at 5.7 µM. 36% of 1,200 active. shares compounds with STAT3 inh-1. AID 1308. HEK293T NF-kB luciferase reporter, TNF-alpha induced;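 active means inhibition above the mean of solvent-only control wells plus 3 SD, cutoff set per campaign, cut at about 13% in these data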;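 further: 0% = TNF-alpha with DMSO and 100% = TNF-alpha with MG high control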
STAT1 inh 2 – inhibits STAT1, counter-screen to STAT3 inhibitors | shares compounds with STAT3 inh-1 | NIH 3T3 STAT1-luciferase reporter, IFN-gamma induced, luminescence | inhibition, % at 5.7 µM | 27% of 1,200 active;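 active means inhibition above the mean plus 3 SD of solvent-only control wells, limit set per screening run, cut at about 16% in these data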;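 further: 0% = DMSO with IFN-gamma and 100% = nifuroxazide control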
Active calls of the source: *. Rows were chosen to be rich in hits. Some 1.8% of all compounds tested hit in one or more screens of this group.

Results for Cc1ccc(C(=O)Nc2cccc(C(=O)O)c2)cc1S(=O)(=O)N1CCCCC1 ?
PPC-1+TRAIL kill: 28; STAT3 inh-1: 55*; C8 TRAIL sens: 32; STAT3 act: 58; STAT1 inh: 22; STAT3 inh-2: 13; NFkB inh STAT3ct: 14*; STAT1 inh 2: 18*

How did COc1ccc(-c2cn3ccccc3n2)cc1[N+](=O)[O-] do in these assays?
PPC-1+TRAIL kill: 36; STAT3 inh-1: 29; C8 TRAIL sens: 61*; STAT3 act: 76; STAT1 inh: -50

What do the screens show for `CSc1ccc(NC(=O)N2CCN(c3nc4ccccc4s3)CC2)cc1`?
PPC-1+TRAIL kill: 27; STAT3 inh-1: 46*; C8 TRAIL sens: 18; STAT3 act: 64; STAT1 inh: 10; STAT3 inh-2: 46*; NFkB inh STAT3ct: 5; STAT1 inh 2: 10

How did CC1CCCN(C(=O)c2cc3c(-c4ccc(Cl)cc4)nn(C)c3s2)C1 (stereo not given) do in these assays?
STAT3 inh-1: -18; C8 TRAIL sens: 10; STAT3 act: 119; STAT1 inh: -1

What do the screens show for `O=C(/C=C/Nc1ccc(F)cc1F)c1cccs1`?
PPC-1+TRAIL kill: 63*; STAT3 inh-1: 66*; C8 TRAIL sens: 93*; STAT3 act: 44; STAT1 inh: 1; STAT3 inh-2: 54*; NFkB inh STAT3ct: 55*; STAT1 inh 2: 33*

What do the screens show for `CCN(C(=O)CC(C)C)c1nnc(Cn2nnc3ccccc32)s1`?
PPC-1+TRAIL kill: 16; STAT3 inh-1: 12; C8 TRAIL sens: 18; STAT3 act: 91; STAT1 inh: 14

How did Cc1ccc(S(=O)(=O)C(C#N)c2nc3ccccc3nc2N2CCN(C)CC2)cc1C (stereo not given) do in these assays?
PPC-1+TRAIL kill: 3; STAT3 inh-1: 50*; C8 TRAIL sens: -11; STAT3 act: 60; STAT1 inh: -6; STAT3 inh-2: 39; NFkB inh STAT3ct: 10; STAT1 inh 2: -9

How did CC(C)c1ccc(NC(=O)NCc2cccnc2)cc1 do in these assays?
C8 TRAIL sens: -30

Results for CCCc1nc2ccc(C)cn2c1Cc1ccsc1 ?
C8 TRAIL sens: -3

Results for CCOc1ccccc1N1CCN(C(=O)c2ccccc2)CC1 ?
PPC-1+TRAIL kill: 25; STAT3 inh-1: 12; C8 TRAIL sens: -7; STAT3 act: 92; STAT1 inh: 10

What do the screens show for `Cc1ccc(NC(=O)Cn2cc([N+](=O)[O-])nc2C)cc1C`?
C8 TRAIL sens: 7

How did COC(=O)c1ccc(NC(=O)c2nc(S(=O)(=O)Cc3cccc(C)c3)ncc2Cl)cc1 do in these assays?
C8 TRAIL sens: 43

What do the screens show for `Cc1c(CCCl)c(Cl)n2c(nc3ccccc32)c1C#N`?
C8 TRAIL sens: 88*

What do the screens show for `O=C(NCCCN1CCOCC1)c1cccc(S(=O)(=O)Nc2ccccc2Cl)c1`?
C8 TRAIL sens: -1

How did Cc1csc(SCC(=O)c2c(N)n(CC(C)C)c(=O)n(C)c2=O)n1 do in these assays?
PPC-1+TRAIL kill: -11; STAT3 inh-1: 49*; C8 TRAIL sens: 14; STAT3 act: 62; STAT1 inh: 16; STAT3 inh-2: 49*; NFkB inh STAT3ct: -2; STAT1 inh 2: 20*

What do the screens show for `CC(Oc1ccc(Cl)cc1Cl)C(=O)Nc1ccc2oc(-c3ccncc3)nc2c1` (stereo not given)?
PPC-1+TRAIL kill: 17; STAT3 inh-1: 50*; C8 TRAIL sens: 28; STAT3 act: 60; STAT1 inh: -7; STAT3 inh-2: 50*; NFkB inh STAT3ct: 0; STAT1 inh 2: -10

What do the screens show for `CCN(CC)c1ccc(NC(=O)CN2C(=O)CSc3ncccc32)c(C)c1`?
PPC-1+TRAIL kill: 17; STAT3 inh-1: 70*; C8 TRAIL sens: 6; STAT3 act: 47; STAT1 inh: 23; STAT3 inh-2: 56*; NFkB inh STAT3ct: 12; STAT1 inh 2: 13

Results for O=C(Nc1ccccc1)C(=O)Nc1ccccn1 ?
PPC-1+TRAIL kill: 19; STAT3 inh-1: 70*; C8 TRAIL sens: 49; STAT3 act: 45; STAT1 inh: 6; STAT3 inh-2: 33; NFkB inh STAT3ct: -2; STAT1 inh 2: -52

What do the screens show for `O=C1C(=Cc2cccs2)C(=O)c2ccccc21`?
PPC-1+TRAIL kill: -1; STAT3 inh-1: -3; C8 TRAIL sens: 1; STAT3 act: 102; STAT1 inh: -5

What do the screens show for `COc1ccc(F)cc1-c1cc(C(=O)NCc2ccccc2)[nH]n1`?
C8 TRAIL sens: -19

How did COc1ccc(NC(=O)CSc2ncccc2C(=O)OC(C)C)cc1OC do in these assays?
PPC-1+TRAIL kill: 2; STAT3 inh-1: 51*; C8 TRAIL sens: 8; STAT3 act: 61; STAT1 inh: 17; STAT3 inh-2: 37; NFkB inh STAT3ct: 8; STAT1 inh 2: 17*

How did Nc1nn(-c2cccc(F)n2)cc1-c1ccc(Cl)cc1 do in these assays?
PPC-1+TRAIL kill: 26; STAT3 inh-1: 58*; C8 TRAIL sens: 47; STAT3 act: 53; STAT1 inh: 19; STAT3 inh-2: 14; NFkB inh STAT3ct: -25; STAT1 inh 2: -138

What do the screens show for `COCCNC(=O)c1ccc2c3n(nc2c1)-c1ccc(Cl)cc1CO3`?
PPC-1+TRAIL kill: 26; C8 TRAIL sens: 14

How did Cc1nn(-c2ccccc2)c(C)c1C(=O)OCC(=O)c1c(N)n(CC(C)C)c(=O)n(C)c1=O do in these assays?
PPC-1+TRAIL kill: 18; STAT3 inh-1: 44*; C8 TRAIL sens: 43; STAT3 act: 67; STAT1 inh: 11; STAT3 inh-2: 66*; NFkB inh STAT3ct: 14*; STAT1 inh 2: 14

Results for COc1ccccc1-c1cc(N)n[nH]1 ?
PPC-1+TRAIL kill: -10; STAT3 inh-1: 1; C8 TRAIL sens: 2; STAT3 act: 104; STAT1 inh: -8

How did CC(C)C1=Nc2cccc3cccc(c23)N1 do in these assays?
PPC-1+TRAIL kill: 22; STAT3 inh-1: -10; C8 TRAIL sens: -13; STAT3 act: 109; STAT1 inh: 3

How did O=C(Nc1ccn(Cc2ccccc2F)n1)c1ccc(COc2ccc(Br)cc2)cc1 do in these assays?
PPC-1+TRAIL kill: 2; STAT3 inh-1: 47*; C8 TRAIL sens: 29; STAT3 act: 66; STAT1 inh: -3; STAT3 inh-2: 52*; NFkB inh STAT3ct: 8; STAT1 inh 2: -20

How did O=C(OCc1ccc(Cl)c(Cl)c1)c1ccccn1 do in these assays?
PPC-1+TRAIL kill: -14; STAT3 inh-1: 19; C8 TRAIL sens: -13; STAT3 act: 89; STAT1 inh: 0

Screening results from PubChem.
